Results on 2 molecules are retold here after ChEMBL document CHEMBL2169854, “New insight into the central benzodiazepine receptor-ligand interactions: design, synthesis, biological evaluation, and molecular modeling of 3-substituted 6-phenyl-4H-imidazo[1,5-a][1,4]benzodiazepines and related compounds” (J Med Chem, 2011).

As usually defined, the Ki is the dissociation constant of the complex between target and ligand, obtained from inhibition or displacement.

The source made the active and inactive calls. The rule behind the calls is not given here.

The species entered for one experiment is Bos taurus. Put plainly: Ratio of Ki for central benzodiazepine receptor in bovine cortical membrane to Ki for central benzodiazepine receptor in bovine cortical membrane in presence of 50 uM GABA. It counts as cell membranes.
The nature of experiment [1]: Displacement of [3H]flumazenil from central benzodiazepine receptor in bovine cortical membrane after 90 mins by beta liquid scintillation counting. It counts as cell membranes, Bos taurus. An outline of the steps:
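At least six concentrations spanning 3 log units were tested in 2% DMSO. Ki was obtained by Cheng–Prusoff (Kd 0.85 nM bovine, 0.91 nM human), mean of three determinations.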
Background: Displacement assays read how much labelled ligand stays bound in the presence of the test substance.

For experiment [2], the target named is T1, GABA-A receptor; alpha-1/beta-2/gamma-2 (Homo sapiens) (UniProt P14867+P47870+P18507). Put plainly: Antagonist at human recombinant GABA-A alpha1beta2gamma2L receptor expressed in Xenopus laevis oocytes assessed as blockade of diazepam-induced potentiation of GABA-induced chloride current at 10 uM incubated 60 seconds before addition of GABA measured after 30 seconds at holding potential -70 mV by two-microelectrode voltage clamp technique. It counts as functional, cell-based. The note with it: Oocyte. An outline of the steps: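 Oocytes expressing human α1β2γ2L, α2β1γ2L or α5β2γ2L receptors were clamped at −70 mV. Compound at 10 μM was tested against the enhancement of the GABA EC10 response by 1.0 μM diazepam, with 60 s preapplication and 30 s coapplication. The response was expressed as percent potentiation, from 2–3 oocytes.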

Experiment [3] concerns the target T2, GABA-A receptor; alpha-5/beta-3/gamma-2 (Homo sapiens, UniProt P18507+P28472+P31644).
T2 sequence (P18507 whole entry): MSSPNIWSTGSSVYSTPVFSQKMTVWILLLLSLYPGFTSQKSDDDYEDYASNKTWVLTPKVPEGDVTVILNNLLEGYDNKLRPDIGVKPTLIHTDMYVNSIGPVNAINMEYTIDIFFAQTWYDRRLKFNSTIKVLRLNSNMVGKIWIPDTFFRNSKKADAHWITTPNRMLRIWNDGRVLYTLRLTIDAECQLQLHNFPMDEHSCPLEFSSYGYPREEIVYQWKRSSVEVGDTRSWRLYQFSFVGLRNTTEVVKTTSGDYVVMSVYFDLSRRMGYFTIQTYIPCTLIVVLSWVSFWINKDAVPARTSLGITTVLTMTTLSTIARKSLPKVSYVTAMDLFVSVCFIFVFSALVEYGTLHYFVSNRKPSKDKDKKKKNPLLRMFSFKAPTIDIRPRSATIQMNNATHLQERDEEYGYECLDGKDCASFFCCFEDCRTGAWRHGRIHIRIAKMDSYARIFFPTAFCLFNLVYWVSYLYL
T2 sequence (P28472 whole entry): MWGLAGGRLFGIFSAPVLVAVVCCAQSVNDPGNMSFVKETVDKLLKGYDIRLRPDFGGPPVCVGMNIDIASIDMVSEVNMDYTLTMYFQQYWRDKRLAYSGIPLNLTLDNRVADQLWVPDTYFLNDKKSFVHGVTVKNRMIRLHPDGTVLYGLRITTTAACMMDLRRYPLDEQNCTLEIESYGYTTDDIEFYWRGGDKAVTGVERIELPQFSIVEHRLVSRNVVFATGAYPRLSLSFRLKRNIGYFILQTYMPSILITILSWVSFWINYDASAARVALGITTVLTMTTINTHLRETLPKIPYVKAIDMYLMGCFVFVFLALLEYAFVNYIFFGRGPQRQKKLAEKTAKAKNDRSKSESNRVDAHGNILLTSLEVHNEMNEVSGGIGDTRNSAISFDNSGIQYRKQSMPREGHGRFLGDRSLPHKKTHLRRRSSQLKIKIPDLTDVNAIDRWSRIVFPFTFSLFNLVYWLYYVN
T2 sequence (P31644 whole entry): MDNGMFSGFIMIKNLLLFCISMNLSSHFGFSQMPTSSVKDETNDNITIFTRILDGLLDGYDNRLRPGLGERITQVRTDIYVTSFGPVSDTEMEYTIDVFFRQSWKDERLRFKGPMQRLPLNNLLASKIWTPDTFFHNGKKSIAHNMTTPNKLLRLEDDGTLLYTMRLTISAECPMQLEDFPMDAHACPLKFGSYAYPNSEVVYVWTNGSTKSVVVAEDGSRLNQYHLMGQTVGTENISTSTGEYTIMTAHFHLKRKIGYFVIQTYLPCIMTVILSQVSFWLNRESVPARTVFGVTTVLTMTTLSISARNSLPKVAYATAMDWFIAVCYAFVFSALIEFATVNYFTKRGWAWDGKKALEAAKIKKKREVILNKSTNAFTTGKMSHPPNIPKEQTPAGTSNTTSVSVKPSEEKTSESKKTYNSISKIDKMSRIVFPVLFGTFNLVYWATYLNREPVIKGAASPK
Briefly: Displacement of [3H]flumazenil from human recombinant GABA-A alpha5beta3gamma2L receptor in HEK293 cells. It counts as cell-based. In short, it runs like this:
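Membranes came from stably transfected HEK293 lines expressing α2β2γ2 or α5β3γ2, grown in MEM/EBSS with 10% FCS at 37 C, and were resuspended in 10 mM potassium phosphate pH 7.4 with 100 mM KCl. […] At least six concentrations were tested, DMSO ≤1%. Ki was obtained by Cheng–Prusoff from n = 3 experiments run in triplicate.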

The subject of a further experiment is Oocyte. Put plainly: Modulation of human recombinant GABA-A alpha5beta2gamma2L receptor expressed in Xenopus laevis oocytes assessed as effect on GABA-induced chloride current at 1 uM incubated 60 seconds before addition of GABA measured after 30 seconds at holding potential -70 mV by two-microelectrode voltage clamp technique relative to control. It counts as cell-based.

Experiment [4] has as its target GABA A receptor alpha-1/beta-1/gamma-2 (Homo sapiens) (UniProt P14867+P18507+P18505). Briefly: Modulation of human recombinant GABA-A alpha1beta1gamma2L receptor expressed in Xenopus laevis oocytes assessed as effect on GABA-induced chloride current at 10 uM incubated 60 seconds before addition of GABA measured after 30 seconds at holding potential -70 mV by two-microelectrode voltage clamp technique relative to control. It counts as cell-based. The note with it: Oocyte.

Experiment [5] has as its target T1, GABA-A receptor; alpha-1/beta-2/gamma-2 (Homo sapiens). Put plainly: Modulation of human recombinant GABA-A alpha1beta2gamma2L receptor expressed in Xenopus laevis oocytes assessed as effect on GABA-induced chloride current at 10 uM incubated 60 seconds before addition of GABA measured after 30 seconds at holding potential -70 mV by two-microelectrode voltage clamp technique relative to control. It counts as cell-based. The conditions noted are these: Oocyte.

Experiment [6] concerns Mus musculus. Put plainly: […] activity in mouse assessed as effect on spontaneous motility measuring number of movements on plane board at 10 mg/kg, po after 5 mins by hole-board test relative to CMC-treated control. Also noted: dose 10 mg/kg. It counts as functional, organism-based. In short, it runs like this: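 Mice dosed orally in 1% CMC were placed singly on a 16-hole board for 5 min. Photocells counted plane movements (spontaneous motility) and hole explorations. Groups of 12–15 mice were compared with CMC controls.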

Experiment [7] has as its system Mus musculus. Put plainly: Anxiolytic effect in mouse assessed as increase in time spent in light compartment at 10 mg/kg, po by light/dark box test. It counts as functional, organism-based. Also noted: dose 10 mg/kg. An outline of the steps:
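Male mice were used. Compound was given orally as a suspension in 1% CMC; diazepam was given ip in saline; volume 10 mL/kg. Each mouse was placed in the lit side of a two-compartment light/dark box and observed for 5 min, scoring time in the light and transfers. Groups were compared by ANOVA with Fisher PLSD.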

For experiment [8], the system named is Mus musculus. Put plainly: Antiamnesic activity against scopolamine-induced amnesic effect in mouse at 10 mg/kg, po by passive avoidance test. It counts as functional, organism-based. Also noted: dose 10 mg/kg. In short, it runs like this:
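In a mouse passive-avoidance test, oral doses in 1% CMC were tested against amnesia induced by 1.5 mg/kg scopolamine ip. Retention latency was scored and compared with controls by ANOVA.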

Regarding `CCOC(=O)c1ncn2c1CN=C(c1ccc(C)cc1)c1ccccc1-2`, the Ratio Ki in the experiment listed under Bos taurus was 0.97. For the same molecule, the results for the Ki in [1] and in [3] were 11.4 nM and 908 nM, respectively. In experiment [2], the outcome was Active. The Activity is -4% with Oocyte, 8.3% in experiment [4] and -4% in experiment [5].

With `CCOC(=O)c1ncn2c1CN=C(c1ccc(F)cc1)c1cc(F)ccc1-2`, in the experiment listed under Bos taurus, the Ratio Ki was 1. The values for the Ki in experiment [1] and in experiment [3] were 10.9 nM and 772 nM, respectively. The result (in [2]; with Mus musculus [7]; with Mus musculus [8]) was Active. Further, in the experiment on Mus musculus [6], the outcome was inactive. The results for the Activity (in the experiment on Oocyte; in [4]; in experiment [5]) were -1%, 6.5% and 12%, respectively.
